≈ marks a conversion by molar mass, not a printed value. Where only a bound is given, the exact number is not on record here.

Data on 20 compounds can be found in ChEMBL document CHEMBL1140999, “Succinyl hydroxamates as potent and selective non-peptidic inhibitors of procollagen C-proteinase: design, synthesis, and evaluation as topically applied, dermal anti-scarring agents” (Bioorg Med Chem Lett, 2008).

For data set [1], the target named is T1, Bone morphogenetic protein 1 (Homo sapiens, UniProt P13497).
T1 sequence (P13497 whole entry): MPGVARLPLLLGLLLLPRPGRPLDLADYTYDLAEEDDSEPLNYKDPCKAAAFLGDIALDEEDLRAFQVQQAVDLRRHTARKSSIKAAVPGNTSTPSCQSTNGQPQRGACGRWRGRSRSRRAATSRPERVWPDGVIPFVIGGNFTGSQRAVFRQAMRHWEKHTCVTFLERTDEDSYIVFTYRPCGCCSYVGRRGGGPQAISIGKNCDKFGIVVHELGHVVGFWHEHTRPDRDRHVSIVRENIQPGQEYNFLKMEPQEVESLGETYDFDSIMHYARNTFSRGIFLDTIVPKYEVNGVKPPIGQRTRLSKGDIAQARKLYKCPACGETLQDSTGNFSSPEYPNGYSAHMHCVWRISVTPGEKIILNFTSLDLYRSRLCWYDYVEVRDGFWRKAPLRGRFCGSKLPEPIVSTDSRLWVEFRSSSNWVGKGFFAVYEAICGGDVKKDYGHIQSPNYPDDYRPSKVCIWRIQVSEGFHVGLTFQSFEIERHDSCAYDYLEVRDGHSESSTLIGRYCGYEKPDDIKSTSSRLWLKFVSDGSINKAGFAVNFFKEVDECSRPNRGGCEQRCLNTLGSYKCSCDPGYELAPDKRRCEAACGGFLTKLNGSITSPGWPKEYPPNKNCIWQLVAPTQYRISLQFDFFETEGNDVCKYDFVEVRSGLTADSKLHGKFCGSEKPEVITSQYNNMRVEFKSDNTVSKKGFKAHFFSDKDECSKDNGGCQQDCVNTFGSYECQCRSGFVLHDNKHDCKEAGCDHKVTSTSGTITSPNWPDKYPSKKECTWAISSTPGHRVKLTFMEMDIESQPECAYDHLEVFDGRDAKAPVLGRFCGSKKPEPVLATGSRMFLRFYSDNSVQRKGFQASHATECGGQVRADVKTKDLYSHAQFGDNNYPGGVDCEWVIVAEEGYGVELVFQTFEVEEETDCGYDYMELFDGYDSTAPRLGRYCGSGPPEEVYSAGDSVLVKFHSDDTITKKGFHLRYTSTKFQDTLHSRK
Description: Inhibition of human procollagen C-proteinase expressed in CHO cells by fluorescence assay. The class given is cell-based.

The nature of data set [2]: Lipophilicity, log D at pH 7.4. It counts as physicochemical. Particulars: buffer.
Data set [3] is described as follows: Aqueous solubility in phosphate-buffered saline at pH 7.4 by HPLC. The class given is physicochemical.
The target in data set [4] is T1, Bone morphogenetic protein 1. Description: Inhibition of human procollagen C-proteinase assessed as [3H]procollagen turnover by scintillation counting.
A further data set concerns the target Stromelysin-1 (Homo sapiens, UniProt P08254). Description: Inhibition of human MMP3 by fluorescence assay.
Data set [5] concerns Fibroblast. Description: Reduction in collagen deposition in human fibroblasts at 10 uM after 8 days by HPLC. The class given is functional. Details: scale not given: the % may be the effect or the level left.
Data set [6] deals with Zone of skin. As to the kind of experiment: Effect on transepidermal penetration in human cadaver skin assessed as TED flux after 24 hrs by LC-MS/MS analysis using [14C]mannitol as receptor fluid. The class given is functional. In short, it runs like this: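 Human cadaver stratum corneum was mounted in a Franz diffusion cell and exposed for 24 h to a solution in 50% aqueous propylene glycol (pH 6.8). Compound reaching the receptor chamber was measured and a flux rate was calculated. Reported as mean ± SEM, n = 6–10.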

Data set [7] can be described thus: Dissociation constant, pKa of the compound. The class given is physicochemical.
Data set [8] concerns Fibroblast. Description: Reduction in collagen deposition in human fibroblasts after 8 days by HPLC. It counts as functional, cell-based.
A short description of data set [9]: Saturated solubility in propylene glycol-citrate buffer-ethanol. It counts as physicochemical.
The test system of data set [10] is Zone of skin. Description: Effect on transepidermal penetration in human cadaver skin assessed as TED flux after 24 hrs by LC-MS/MS analysis using [14C]mannitol as receptor fluid in presence of propylene glycol-citrate buffer-ethanol. It counts as functional. In short, it runs like this:
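Human cadaver stratum corneum was mounted in a Franz diffusion cell and exposed for 24 h to a solution in propylene glycol–citrate buffer–ethanol (20:30:50). Receptor-chamber concentration was used to calculate TED flux.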

In data set [11] the target is 3',5'-cyclic-AMP phosphodiesterase 4A (Homo sapiens, UniProt P27815). As to the kind of experiment: Inhibition of PDE4A.
Sequence of 3',5'-cyclic-AMP phosphodiesterase 4A (P27815 whole entry): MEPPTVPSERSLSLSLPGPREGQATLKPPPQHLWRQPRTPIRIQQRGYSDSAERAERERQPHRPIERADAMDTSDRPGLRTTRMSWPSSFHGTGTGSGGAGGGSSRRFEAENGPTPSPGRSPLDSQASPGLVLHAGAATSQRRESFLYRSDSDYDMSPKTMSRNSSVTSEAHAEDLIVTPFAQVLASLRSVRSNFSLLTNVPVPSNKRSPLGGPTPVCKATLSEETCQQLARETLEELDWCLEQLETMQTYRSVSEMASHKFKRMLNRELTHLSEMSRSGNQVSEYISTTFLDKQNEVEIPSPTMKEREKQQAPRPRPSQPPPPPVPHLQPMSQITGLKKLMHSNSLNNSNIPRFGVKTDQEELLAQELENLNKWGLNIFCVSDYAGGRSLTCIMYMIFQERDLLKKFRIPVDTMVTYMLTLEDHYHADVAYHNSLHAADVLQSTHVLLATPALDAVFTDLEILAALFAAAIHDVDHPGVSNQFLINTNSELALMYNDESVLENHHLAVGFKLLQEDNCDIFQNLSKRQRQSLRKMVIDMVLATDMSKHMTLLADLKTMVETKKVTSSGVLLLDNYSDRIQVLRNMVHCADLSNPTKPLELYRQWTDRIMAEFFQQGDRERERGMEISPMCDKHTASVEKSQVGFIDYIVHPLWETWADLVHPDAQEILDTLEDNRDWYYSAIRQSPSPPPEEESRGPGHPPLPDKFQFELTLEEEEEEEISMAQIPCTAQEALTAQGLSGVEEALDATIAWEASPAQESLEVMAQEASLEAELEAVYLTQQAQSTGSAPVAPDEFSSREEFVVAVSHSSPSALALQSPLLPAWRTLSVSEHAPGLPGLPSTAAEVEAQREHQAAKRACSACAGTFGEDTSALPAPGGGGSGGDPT
In data set [12] the target is 3',5'-cyclic-AMP phosphodiesterase 4B (Homo sapiens, UniProt Q07343). As to the kind of experiment: Inhibition of PDE4B.
Sequence of 3',5'-cyclic-AMP phosphodiesterase 4B (Q07343 whole entry): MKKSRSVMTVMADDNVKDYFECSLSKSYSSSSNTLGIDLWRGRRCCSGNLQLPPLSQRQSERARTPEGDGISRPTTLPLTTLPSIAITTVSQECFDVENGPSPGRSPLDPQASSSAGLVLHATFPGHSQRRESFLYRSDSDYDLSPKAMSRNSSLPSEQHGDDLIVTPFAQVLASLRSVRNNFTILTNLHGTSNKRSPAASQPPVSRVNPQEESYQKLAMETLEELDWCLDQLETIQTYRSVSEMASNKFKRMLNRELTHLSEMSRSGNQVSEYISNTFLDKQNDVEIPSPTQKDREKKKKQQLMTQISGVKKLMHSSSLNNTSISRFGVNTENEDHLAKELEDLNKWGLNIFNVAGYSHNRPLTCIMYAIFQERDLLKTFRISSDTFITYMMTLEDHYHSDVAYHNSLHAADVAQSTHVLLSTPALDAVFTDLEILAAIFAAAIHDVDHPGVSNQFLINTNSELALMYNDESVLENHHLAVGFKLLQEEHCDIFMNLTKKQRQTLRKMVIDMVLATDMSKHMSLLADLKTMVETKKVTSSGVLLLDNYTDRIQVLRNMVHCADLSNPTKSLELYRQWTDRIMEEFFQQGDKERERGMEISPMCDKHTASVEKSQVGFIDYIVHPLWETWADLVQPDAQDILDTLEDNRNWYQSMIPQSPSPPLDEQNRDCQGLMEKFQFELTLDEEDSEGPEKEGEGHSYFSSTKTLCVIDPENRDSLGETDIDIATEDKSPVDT
Data set [13] addresses 3',5'-cyclic-AMP phosphodiesterase 4C (Homo sapiens, UniProt Q08493). Description: Inhibition of PDE4C.
Data set [14] deals with 3',5'-cyclic-AMP phosphodiesterase 4D (Homo sapiens, UniProt Q08499). As to the kind of experiment: Inhibition of PDE4D.
Sequence of 3',5'-cyclic-AMP phosphodiesterase 4D (Q08499 whole entry): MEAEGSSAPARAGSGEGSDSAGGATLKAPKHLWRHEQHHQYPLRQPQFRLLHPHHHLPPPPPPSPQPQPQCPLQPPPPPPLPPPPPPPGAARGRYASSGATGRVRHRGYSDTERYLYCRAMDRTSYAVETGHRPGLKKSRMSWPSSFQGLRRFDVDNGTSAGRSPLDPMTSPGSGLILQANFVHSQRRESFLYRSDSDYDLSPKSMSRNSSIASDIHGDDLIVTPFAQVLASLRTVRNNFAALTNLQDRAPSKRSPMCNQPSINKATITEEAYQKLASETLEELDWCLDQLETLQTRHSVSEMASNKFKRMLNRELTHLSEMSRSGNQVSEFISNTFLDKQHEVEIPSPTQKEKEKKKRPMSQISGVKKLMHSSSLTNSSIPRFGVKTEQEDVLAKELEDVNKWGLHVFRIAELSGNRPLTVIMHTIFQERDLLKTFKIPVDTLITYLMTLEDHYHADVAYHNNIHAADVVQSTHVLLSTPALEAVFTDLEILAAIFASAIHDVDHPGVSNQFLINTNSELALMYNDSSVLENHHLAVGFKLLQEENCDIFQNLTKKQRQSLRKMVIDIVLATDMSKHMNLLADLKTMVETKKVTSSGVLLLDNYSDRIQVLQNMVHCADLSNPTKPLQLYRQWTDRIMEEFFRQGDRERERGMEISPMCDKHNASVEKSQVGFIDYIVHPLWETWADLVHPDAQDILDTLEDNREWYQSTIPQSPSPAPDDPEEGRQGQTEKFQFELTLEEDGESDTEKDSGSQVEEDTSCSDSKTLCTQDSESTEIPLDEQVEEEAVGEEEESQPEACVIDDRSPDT
Data set [15] can be described thus: Metabolic stability in human liver microsomes assessed as half life. The class given is ADME, Microsome. A general note: Liver microsomes are a subcellular fraction often used to study metabolism.
A short description of data set [16]: Metabolic stability in dog liver microsomes assessed as half life. It counts as ADME, Canis lupus familiaris, Microsome.
A short description of data set [17]: Metabolic stability in rat liver microsomes assessed as half life. The class given is ADME, Microsome.
The nature of data set [18]: Elimination half life in rat at 2 mg/kg, iv administered as single dose. It counts as ADME, organism-based. Also noted: dose 2 mg/kg, route intravenous. Particulars: in vivo, read-out: beta t1/2 (converted). In short, it runs like this:
(§1)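 Male rats (n = 2) received a single intravenous dose of 2 mg/kg. Plasma sampling gave half-life, clearance and volume of distribution. Concentrations were also followed after dosing against the assay's limit of quantification.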

Data set [19] can be described thus: Plasma clearance in rat at 2 mg/kg, iv administered as single dose. The class given is ADME, organism-based. Details: dose 2 mg/kg, route intravenous. In short, it runs like this:
as §1

Data set [20] is described as follows: Volume of distribution in rat at 2 mg/kg, iv administered as single dose. It counts as ADME, organism-based. Particulars: in vivo. Also noted: dose 2 mg/kg, route intravenous. In short, it runs like this:
as §1

Data set [21] can be described thus: Elimination half life in dog at 0.5 mg/kg, iv administered as single dose. Particulars: in vivo, read-out: beta t1/2 (converted). Also noted: dose 0.5 mg/kg, route intravenous. The class given is ADME, organism-based, Canis lupus familiaris. In short, it runs like this: (§2)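 Male dogs (n = 2) received a single intravenous dose of 0.5 mg/kg or a single oral dose of 2 mg/kg. Plasma concentrations were used to derive half-life, clearance, volume of distribution, Cmax, Tmax and oral bioavailability.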

The nature of data set [22]: Plasma clearance in dog at 0.5 mg/kg, iv administered as single dose. It counts as ADME, organism-based, Canis lupus familiaris. Details: dose 0.5 mg/kg, route intravenous. In short, it runs like this: as §2
Data set [23] can be described thus: Volume of distribution in dog at 0.5 mg/kg, iv administered as single dose. Details: dose 0.5 mg/kg, route intravenous. To be noted: in vivo. The class given is ADME, organism-based, Canis lupus familiaris. In short, it runs like this: as §2
Data set [24] in a line: Cmax in dog at 2 mg/kg, po administered as single dose. It counts as ADME, organism-based, Canis lupus familiaris. Details: dose 2 mg/kg, route oral. Particulars: in vivo. The gist of the method: as §2
The nature of data set [25]: Tmax in dog at 2 mg/kg, po administered as single dose. The class given is ADME, organism-based, Canis lupus familiaris. Details: dose 2 mg/kg, route oral. To be noted: in vivo. In short, it runs like this: as §2
The nature of data set [26]: Oral bioavailability in dog at 2 mg/kg administered as single dose. To be noted: in vivo. The class given is ADME, organism-based, Canis lupus familiaris. The gist of the method:
as §2

Data set [27] in a line: Plasma concentration in rat at 2 mg/kg, iv administered as single dose after 2 hrs. Also noted: dose 2 mg/kg, route intravenous. The class given is ADME, organism-based. In short, it runs like this: as §1
Data set [28] can be described thus: Drug level in pig skin assessed as steady state concentration at 0.9 mg/ml in 50% aqueous propylene glycol administered tropically after 24 hrs. The class given is ADME, tissue-based, Sus scrofa, Zone of skin. Particulars: topical or ocular, read-out: Drug uptake. The gist of the method: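 Applied topically to intact pig skin as a 0.9 mg/ml solution in 50% aqueous propylene glycol. Tissue level was measured in the upper dermis as the steady-state concentration at 24 h.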

Sequence of Stromelysin-1 (P08254 whole entry): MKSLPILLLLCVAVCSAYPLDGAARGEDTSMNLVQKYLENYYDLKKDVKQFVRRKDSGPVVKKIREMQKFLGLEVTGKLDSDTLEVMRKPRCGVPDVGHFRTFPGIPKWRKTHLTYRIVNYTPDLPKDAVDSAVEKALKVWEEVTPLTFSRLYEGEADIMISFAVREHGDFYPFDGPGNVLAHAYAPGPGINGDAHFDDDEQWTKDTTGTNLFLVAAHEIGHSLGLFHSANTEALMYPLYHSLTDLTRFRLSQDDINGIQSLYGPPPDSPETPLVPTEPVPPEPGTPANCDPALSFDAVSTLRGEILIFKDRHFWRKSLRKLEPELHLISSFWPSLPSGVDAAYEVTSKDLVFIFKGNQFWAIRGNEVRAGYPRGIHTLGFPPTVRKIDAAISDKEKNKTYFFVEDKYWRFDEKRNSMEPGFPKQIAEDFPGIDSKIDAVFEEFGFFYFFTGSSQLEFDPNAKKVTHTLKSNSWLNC
Sequence of 3',5'-cyclic-AMP phosphodiesterase 4C (Q08493 whole entry): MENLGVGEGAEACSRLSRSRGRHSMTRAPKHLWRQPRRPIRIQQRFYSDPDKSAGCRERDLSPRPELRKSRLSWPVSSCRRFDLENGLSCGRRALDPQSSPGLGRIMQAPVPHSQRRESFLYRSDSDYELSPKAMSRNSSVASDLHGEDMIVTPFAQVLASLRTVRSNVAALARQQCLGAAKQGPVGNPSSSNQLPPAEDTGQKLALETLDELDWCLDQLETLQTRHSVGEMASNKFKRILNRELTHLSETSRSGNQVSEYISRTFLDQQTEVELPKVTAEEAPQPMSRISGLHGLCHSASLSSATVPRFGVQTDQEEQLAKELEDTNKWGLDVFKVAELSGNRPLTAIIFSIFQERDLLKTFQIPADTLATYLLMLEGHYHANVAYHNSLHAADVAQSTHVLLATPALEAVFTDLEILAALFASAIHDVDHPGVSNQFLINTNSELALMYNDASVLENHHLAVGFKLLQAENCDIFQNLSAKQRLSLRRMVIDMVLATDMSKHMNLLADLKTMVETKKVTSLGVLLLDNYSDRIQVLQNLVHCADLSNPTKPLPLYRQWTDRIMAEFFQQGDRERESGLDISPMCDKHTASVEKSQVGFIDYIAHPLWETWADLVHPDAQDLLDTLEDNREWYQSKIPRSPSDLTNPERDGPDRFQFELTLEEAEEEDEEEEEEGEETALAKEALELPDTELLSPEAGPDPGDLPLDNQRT

In turn, `CCCNC(=O)c1noc([C@H](CCCC2CCCCC2)CC(=O)NO)n1` registered a concentration for half-maximal inhibition (IC50) in data set [1] of 32 nM.
Take `O=C(C[C@@H](CCCC1CCCCC1)c1nc(C(=O)NCc2ccccc2)no1)NO`: the half-inhibitory concentration (IC50) in data set [1] was determined as 57 nM.
As for `CN(C)C(=O)c1noc([C@H](CCCC2CCCCC2)CC(=O)NO)n1`, the IC50 worked out at 10 nM in [1], 9.3 nM in [4] and 28 µM at Stromelysin-1. In data set [2], this compound returned a logD of 3.6. In addition, the solubility in data set [3] was 900 µg/mL (≈ 2550 µM). The same compound had an Activity with Fibroblast [5] of 67%. The TED in the data set with Zone of skin [6] was found to be 2.6 microg/cm2/h.
The compound `O=C(C[C@@H](CCCC1CCCCC1)c1nc(C(=O)NCc2ccccn2)no1)NO` yielded an IC50 in data set [1] of 37 nM.
In turn, `O=C(O)CNC(=O)c1noc([C@H](CCCC2CCCCC2)CC(=O)NO)n1` came in with a concentration for half-maximal inhibition (IC50) in [1] of 21 nM.
Compound `CC(C)NC(=O)c1noc([C@H](CCCC2CCCCC2)CC(=O)NO)n1` gave a concentration for half-maximal inhibition (IC50) in [1] of 21 nM.
Same read-out and setting: to `CNC(=O)c1noc([C@H](CCCC2CCCCC2)CC(=O)NO)n1` belongs 28 nM.
Still for that read-out and setting: to `CN(Cc1ccccc1)C(=O)c1noc([C@H](CCCC2CCCCC2)CC(=O)NO)n1` belongs 65 nM; to `CN(Cc1ccccn1)C(=O)c1noc([C@H](CCCC2CCCCC2)CC(=O)NO)n1`, 40 nM; to `O=C(C[C@@H](CCCC1CCCCC1)c1nc(C(=O)N2CCOCC2)no1)NO`, 25 nM.
In data set [1], `Cc1oc([C@H](CCCC2CCCCC2)CC(=O)NO)nc1C(N)=O` had a half-inhibitory concentration (IC50) of 17 nM.
On to `O=C(C[C@@H](CCCC1CCCCC1)c1nc(C(=O)N2CCCC2)no1)NO`, for which, in data set [1], the IC50 is 43 nM.
On to `O=C(C[C@@H](CCCC1CCCCC1)c1nc(C(=O)N2CCCCC2)no1)NO`, for which, in data set [1], the IC50 was 26 nM.
Still for that read-out and setting: to `NC(=O)c1coc([C@H](CCCC2CCCCC2)CC(=O)NO)n1` belongs 73 nM.
The same measure, in the same setting: the value for `Cc1oc([C@H](CCCC2CCCCC2)CC(=O)NO)nc1C(=O)N(C)C` was 17 nM; that for `CN(C)C(=O)c1coc([C@H](CCCC2CCCCC2)CC(=O)NO)n1` was 45 nM; that for `CN1CCN(C(=O)c2noc([C@H](CCCC3CCCCC3)CC(=O)NO)n2)CC1` was 54 nM.
In the case of `NC(=O)c1noc([C@H](CCCC2CCCCC2)CC(=O)NO)n1`, in data set [2], the logD worked out at 2.6. Besides, in data set [7], the pKa is 9. The same compound displayed a solubility in data set [3] of 35 µg/mL (≈ 108 µM). Besides, the half-maximal inhibitory concentration (IC50) amounted to 26 nM in data set [4]; 2100 nM in the data set with Fibroblast [8] (192 h); 1800 nM in data set [11]; 1500 nM in [12]; 2400 nM in data set [13]; 900 nM in data set [14]. For the same compound, the Activity with Fibroblast [5] is 76%; in the data set on Fibroblast [8], “Dose-dependent effect”. Also, the TED with Zone of skin [6] was 0.3 microg/cm2/h; in the data set with Zone of skin [10] it was 1.59 microg/cm2/h. This compound came in with a thermodynamic solubility in [9] of 13.8 mg/mL (≈ 42500 µM). The half-life in [15] is 19 min; in [16], 9 min; in data set [17], below 2 min; in [18] it was 48 min; in data set [21], 90 min. Also, the clearance in [19] is 157 mL/min/kg; in [22] it was 35 mL/min/kg. In addition, the distribution volume (Vd) in data set [20] is 12 L/kg; in data set [23], 4.6 L/kg. Moreover, in data set [24], the Cmax amounted to 110 ng/mL. Besides, the Tmax in data set [25] stood at 30 min. The compound also showed a bioavailability in [26] of 13%. This compound also had a concentration at 2 h in [27] below 100 ng/mL. Moreover, the concentration at 24 h in [28] was 10 µM.
In turn, `O=C(C[C@@H](CCCC1CCCCC1)c1nc(C(=O)NCC2CC2)no1)NO` returned an IC50 in [1] of 33 nM.
Consider `NC(=O)c1noc([C@@H](CCCC2CCCCC2)CC(=O)NO)n1`, for which the IC50 in data set [1] is above 2000 nM.

A word on the IC50: it is the concentration that gives 50% inhibition. The term logD denotes lipophilicity at a set pH, counting ionised and neutral species. The term solubility denotes the dissolved amount per volume that the medium holds. As a reminder, the pKa is the negative logarithm of the acid dissociation constant. As usually defined, the thermodynamic solubility is solubility found after equilibrating the solid with the medium. A word on the clearance: it is the rate of elimination divided by the concentration. A word on the Vd: it is the apparent volume that relates the amount in the body to the concentration in plasma or blood. The Cmax is the highest concentration seen after dosing. By Tmax is commonly meant the time from dosing to the highest level. In general, bioavailability refers to dose-corrected exposure relative to a reference, in per cent.
